Test results taken from ChEMBL document CHEMBL1134363 (J Med Chem, 2001).

Columns and labels:
[1] = molecular target: Sodium-dependent serotonin transporter (Rattus norvegicus, UniProt P31652); assay: In vitro binding affinity was determined against serotonin reuptake site of rat in presence of [3H]paroxetine radioligand
[2] = molecular target: Norepinephrine transporter (Rattus norvegicus, UniProt Q9WTR4); assay: In vitro binding affinity was determined against NA (noradrenaline) reuptake site of rat in presence of [3H]nisoxetine radioligand
Chain of Norepinephrine transporter (Q9WTR4 whole entry): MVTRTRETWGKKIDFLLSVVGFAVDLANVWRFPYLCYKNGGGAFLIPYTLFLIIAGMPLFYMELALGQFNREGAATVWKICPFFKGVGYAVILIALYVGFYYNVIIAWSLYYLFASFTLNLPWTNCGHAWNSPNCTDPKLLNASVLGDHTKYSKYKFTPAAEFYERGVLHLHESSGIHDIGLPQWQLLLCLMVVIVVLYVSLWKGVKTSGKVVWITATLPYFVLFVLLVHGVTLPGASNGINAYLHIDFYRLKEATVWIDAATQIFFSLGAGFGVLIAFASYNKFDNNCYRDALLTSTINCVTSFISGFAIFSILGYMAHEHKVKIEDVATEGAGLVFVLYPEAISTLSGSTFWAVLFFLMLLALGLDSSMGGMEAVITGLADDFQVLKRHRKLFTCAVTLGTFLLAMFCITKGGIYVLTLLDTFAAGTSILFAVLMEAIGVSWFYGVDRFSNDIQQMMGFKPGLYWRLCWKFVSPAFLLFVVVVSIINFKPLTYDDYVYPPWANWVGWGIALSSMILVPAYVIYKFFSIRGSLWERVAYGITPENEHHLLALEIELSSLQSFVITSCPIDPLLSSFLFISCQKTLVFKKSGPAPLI

[3] = molecular target: T1, Adrenergic receptor alpha-2 (Rattus norvegicus, UniProt P22086+P19328+P22909); assay: In vitro binding affinity against alpha-2 adrenergic receptor of rat in presence of [3H]-RX 821002 radioligand; type: protein assay
T1 sequence (P22086 whole entry): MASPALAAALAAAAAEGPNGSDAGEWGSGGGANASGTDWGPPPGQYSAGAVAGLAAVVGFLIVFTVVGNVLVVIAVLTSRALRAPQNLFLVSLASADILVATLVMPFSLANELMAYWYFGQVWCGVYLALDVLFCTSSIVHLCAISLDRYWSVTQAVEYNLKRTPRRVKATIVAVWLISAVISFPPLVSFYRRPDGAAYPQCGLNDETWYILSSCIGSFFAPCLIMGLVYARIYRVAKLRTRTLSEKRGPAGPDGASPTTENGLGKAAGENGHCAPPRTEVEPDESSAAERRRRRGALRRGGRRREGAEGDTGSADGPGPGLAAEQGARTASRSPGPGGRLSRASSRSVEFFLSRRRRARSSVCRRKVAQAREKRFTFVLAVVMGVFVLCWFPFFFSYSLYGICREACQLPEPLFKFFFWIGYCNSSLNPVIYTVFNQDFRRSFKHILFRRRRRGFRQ
T1 sequence (P19328 whole entry): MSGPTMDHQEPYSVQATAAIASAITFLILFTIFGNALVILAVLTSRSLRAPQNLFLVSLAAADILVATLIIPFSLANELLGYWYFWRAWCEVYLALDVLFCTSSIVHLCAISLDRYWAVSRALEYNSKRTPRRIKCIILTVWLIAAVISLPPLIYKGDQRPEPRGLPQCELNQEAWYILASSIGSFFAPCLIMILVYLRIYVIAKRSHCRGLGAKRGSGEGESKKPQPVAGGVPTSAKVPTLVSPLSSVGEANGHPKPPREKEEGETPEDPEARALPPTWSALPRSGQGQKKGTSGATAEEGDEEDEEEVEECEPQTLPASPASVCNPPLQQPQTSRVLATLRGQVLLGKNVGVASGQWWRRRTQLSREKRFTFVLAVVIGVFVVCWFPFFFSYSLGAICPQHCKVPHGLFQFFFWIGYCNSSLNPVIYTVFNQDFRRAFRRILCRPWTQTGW
T1 sequence (P22909 whole entry): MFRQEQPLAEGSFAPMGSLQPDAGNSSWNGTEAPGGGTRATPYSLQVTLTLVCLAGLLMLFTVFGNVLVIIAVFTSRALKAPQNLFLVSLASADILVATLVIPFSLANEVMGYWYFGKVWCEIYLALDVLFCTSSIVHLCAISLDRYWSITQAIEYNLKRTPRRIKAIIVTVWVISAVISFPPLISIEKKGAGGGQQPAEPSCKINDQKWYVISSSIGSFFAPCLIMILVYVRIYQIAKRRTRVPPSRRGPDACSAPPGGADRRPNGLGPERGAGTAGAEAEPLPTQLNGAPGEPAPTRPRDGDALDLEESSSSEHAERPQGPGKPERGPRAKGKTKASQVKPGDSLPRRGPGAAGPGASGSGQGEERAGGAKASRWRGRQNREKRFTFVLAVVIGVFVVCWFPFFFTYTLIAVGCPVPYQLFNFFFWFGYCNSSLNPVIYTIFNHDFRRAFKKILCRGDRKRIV

[4] = molecular target: T2, Alpha-2A adrenergic receptor (Homo sapiens) (UniProt P08913); assay: Antagonistic activity as [35S]GTP gamma-S binding at alpha-2a adrenergic receptor expressed in CHO cells; type: functional, cell-based
T2 sequence (whole entry): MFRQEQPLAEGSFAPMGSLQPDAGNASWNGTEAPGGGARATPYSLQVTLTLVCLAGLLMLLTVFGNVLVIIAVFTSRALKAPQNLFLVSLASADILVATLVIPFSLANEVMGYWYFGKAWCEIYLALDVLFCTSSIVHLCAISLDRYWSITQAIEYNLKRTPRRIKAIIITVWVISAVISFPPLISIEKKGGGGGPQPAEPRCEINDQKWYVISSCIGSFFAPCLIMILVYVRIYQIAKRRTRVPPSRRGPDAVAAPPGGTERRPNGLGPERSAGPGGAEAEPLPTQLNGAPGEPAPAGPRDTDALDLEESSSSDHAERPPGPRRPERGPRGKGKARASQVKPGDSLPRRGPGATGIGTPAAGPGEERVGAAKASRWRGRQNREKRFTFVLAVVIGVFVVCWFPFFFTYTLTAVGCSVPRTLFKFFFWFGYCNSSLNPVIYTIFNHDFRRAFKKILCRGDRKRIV
Method in brief: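 Membranes (40 μg/mL) from CHO cells stably expressing human α2A receptor, preincubated 30 min at room temperature with drug in 20 mM HEPES pH 7.4, 100 mM NaCl, 3 μM GDP, 3 mM MgCl2; 0.2 nM [35S]GTPγS added, 60 min room temperature, NA 10 μM as agonist. Nonspecific: 10 μM GTPγS. Filtration, scintillation counting; pKB from IC50 corrected for agonist concentration/EC50.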

[5] = molecular target: T3, Alpha-2A adrenergic receptor (Homo sapiens, UniProt P08913); assay: Binding affinity for human alpha-2 adrenergic receptor expressed in CHO cell; type: cell-based
T3 sequence (P08913 whole entry): T2 sequence (whole entry)

[6] = molecular target: T4, Adrenergic receptor alpha-1 (Rattus norvegicus, UniProt P15823+P23944+P43140); assay: In vitro binding affinity against alpha-1 adrenergic receptor of rat in presence of [3H]-prazosin radioligand; type: protein assay
T4 sequence (P15823 whole entry): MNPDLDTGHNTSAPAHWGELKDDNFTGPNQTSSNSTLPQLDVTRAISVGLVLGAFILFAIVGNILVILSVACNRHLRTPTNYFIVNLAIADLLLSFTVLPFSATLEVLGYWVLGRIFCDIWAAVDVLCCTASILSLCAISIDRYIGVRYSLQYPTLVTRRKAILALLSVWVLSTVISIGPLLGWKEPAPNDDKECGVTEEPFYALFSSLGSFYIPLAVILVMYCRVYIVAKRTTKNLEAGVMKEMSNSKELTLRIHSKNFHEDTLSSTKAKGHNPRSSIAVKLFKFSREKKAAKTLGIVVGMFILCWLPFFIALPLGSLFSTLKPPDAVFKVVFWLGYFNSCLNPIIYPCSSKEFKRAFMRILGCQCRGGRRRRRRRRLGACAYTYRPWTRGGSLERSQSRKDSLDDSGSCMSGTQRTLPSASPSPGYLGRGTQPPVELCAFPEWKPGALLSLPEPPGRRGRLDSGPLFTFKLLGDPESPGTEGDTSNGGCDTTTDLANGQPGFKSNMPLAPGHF
T4 sequence (P23944 whole entry): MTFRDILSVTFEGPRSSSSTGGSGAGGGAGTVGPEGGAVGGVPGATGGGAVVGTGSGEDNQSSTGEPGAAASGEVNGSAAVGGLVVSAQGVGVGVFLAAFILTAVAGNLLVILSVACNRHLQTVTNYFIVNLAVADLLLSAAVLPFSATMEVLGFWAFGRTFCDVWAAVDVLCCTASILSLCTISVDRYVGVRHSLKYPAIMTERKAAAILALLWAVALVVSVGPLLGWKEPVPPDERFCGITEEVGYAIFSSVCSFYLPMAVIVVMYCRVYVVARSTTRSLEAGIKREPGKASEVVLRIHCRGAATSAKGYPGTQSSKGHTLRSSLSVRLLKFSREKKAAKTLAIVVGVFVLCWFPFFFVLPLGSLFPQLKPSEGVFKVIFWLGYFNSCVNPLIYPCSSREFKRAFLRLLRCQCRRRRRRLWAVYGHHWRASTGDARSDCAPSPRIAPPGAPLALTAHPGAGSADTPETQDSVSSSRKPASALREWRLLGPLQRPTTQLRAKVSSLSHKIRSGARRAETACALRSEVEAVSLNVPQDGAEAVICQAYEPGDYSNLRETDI
T4 sequence (P43140 whole entry): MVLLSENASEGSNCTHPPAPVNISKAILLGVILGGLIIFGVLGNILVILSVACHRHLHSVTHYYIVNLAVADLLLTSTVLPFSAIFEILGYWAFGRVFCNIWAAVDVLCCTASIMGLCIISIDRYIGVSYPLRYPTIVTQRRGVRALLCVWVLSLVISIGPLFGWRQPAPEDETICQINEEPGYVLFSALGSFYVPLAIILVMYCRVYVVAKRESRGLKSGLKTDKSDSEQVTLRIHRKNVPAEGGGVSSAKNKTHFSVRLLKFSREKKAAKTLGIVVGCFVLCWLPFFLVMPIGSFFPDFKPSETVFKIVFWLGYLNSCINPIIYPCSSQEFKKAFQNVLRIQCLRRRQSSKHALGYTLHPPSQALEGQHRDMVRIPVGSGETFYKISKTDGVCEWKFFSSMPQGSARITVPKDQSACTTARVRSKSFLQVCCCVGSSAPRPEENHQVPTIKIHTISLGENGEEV

Chain of Sodium-dependent serotonin transporter (P31652 whole entry): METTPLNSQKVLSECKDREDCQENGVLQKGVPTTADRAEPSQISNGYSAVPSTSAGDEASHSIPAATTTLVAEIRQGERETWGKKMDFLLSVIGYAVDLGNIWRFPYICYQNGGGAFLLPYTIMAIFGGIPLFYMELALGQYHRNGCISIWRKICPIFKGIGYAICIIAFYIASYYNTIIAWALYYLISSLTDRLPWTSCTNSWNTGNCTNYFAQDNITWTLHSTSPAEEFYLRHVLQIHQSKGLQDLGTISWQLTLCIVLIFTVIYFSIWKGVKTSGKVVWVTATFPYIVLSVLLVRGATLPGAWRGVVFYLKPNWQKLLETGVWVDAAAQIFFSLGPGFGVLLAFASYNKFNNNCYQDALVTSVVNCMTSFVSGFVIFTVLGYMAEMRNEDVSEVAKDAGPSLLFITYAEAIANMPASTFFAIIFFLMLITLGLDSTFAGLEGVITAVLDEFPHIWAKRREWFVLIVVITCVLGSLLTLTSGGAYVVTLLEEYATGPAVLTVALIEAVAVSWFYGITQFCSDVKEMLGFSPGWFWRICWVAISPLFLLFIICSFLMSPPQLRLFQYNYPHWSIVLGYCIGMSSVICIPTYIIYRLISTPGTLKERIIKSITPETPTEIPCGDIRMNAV

Row | Structure (SMILES) | Ki [1] | Ki [2] | Log Ki [3] | pKB [4] | Ki [5] | Log Ki [6]
1 | C1=NCC(Cc2cc3ccccc3o2)N1 (centres undefined) | 1000 nM | 63.1 nM | -7.9 | 6.9 | 20 nM | -5.6
2 | CCC1(c2cnc[nH]2)Cc2ccccc2C1 [ATIPAMEZOLE] | > 3160 nM | > 10000 nM |  |  | 3.16 nM | 
3 | Clc1cccc2ccc(CC3CN=CN3)cc12 (centres undefined) | 31.6 nM | 20 nM | -7.5 | 7.5 | 25.1 nM | -6.4
4 | Fc1ccc2c(c1)C=C(CC1CN=CN1)CC2 (centres undefined) | 1.58 nM | 50.1 nM | -6.7 | 6.7 | 158 nM | -6.6
5 | Clc1cccc2c1C=C(CC1CN=CN1)CC2 (centres undefined) | 20 nM | 50.1 nM | -7.6 | 7.6 | 31.6 nM | -6.4
6 | C1=NC[C@H](C[C@]23CCc4ccccc4C2C3)N1 (some centres undefined) | 50.1 nM | 794 nM | -7.3 | 6.8 | 63.1 nM | -5.9
7 | C1=NCC(CC2=Cc3ccccc3CC2)N1 (centres undefined) | 39.8 nM | 50.1 nM | -7 | 6.6 | 100 nM | -6.4
8 | C1=NC[C@@H](C2C[C@@]23CCc2ccccc2C3)N1 (some centres undefined) | 2 nM | 100 nM | -8.2 | 8.2 | 3.16 nM | -6.3
9 | CN[C@H](CC(C)C)C(=O)N[C@H]1C(=O)N[C@@H](CC(N)=O)C(=O)N[C@H]2C(=O)N[C@H]3C(=O)N[C@H](C(=O)N[C@H](C(=O)O)c4cc(O)cc(O)c4-c4cc3ccc4O)[C@H](O)c3ccc(c(Cl)c3)Oc3cc2cc(c3O[C@@H]2O[C@H](CO)[C@@H](O)[C@H](O)[C@H]2O[C@H]2C[C@](C)(N)[C@H](O)[C@H](C)O2)Oc2ccc(cc2Cl)[C@H]1O [VANCOMYCIN] | 50.1 nM | 15.8 nM | -6.9 | 6.7 |  | -6
10 | C1=NC[C@]2(CC[C@@H]3Cc4ccccc4C[C@H]3C2)N1 (relative stereo) | 15.8 nM | 200 nM | -8 | 8.2 | 1.26 nM | -6.1
11 | CCC1(c2c[nH]cn2)Cc2ccccc2C1 [ATIPAMEZOLE] |  |  |  | 8.9 |  | -5.7
12 | CNCCC(Oc1ccc(C(F)(F)F)cc1)c1ccccc1 (centres undefined) |  |  |  | 7.4 |  | 
13 | C1=NCC(CC2Cc3ccccc3C2)N1 (centres undefined) | 63.1 nM | 39.8 nM | -8.7 | 8.1 | 3.98 nM | -6.3
14 | NC1=NC(CC2=Cc3ccccc3CC2)CN1 (centres undefined) | 39.8 nM | 79.4 nM | -6.5 |  |  | -7.2
15 | Fc1cccc2c1C=C(CC1CN=CN1)CC2 (centres undefined) | 79.4 nM | 126 nM | -7.4 | 6.8 | 39.8 nM | -6.3
16 | C1=NC(CC2CCc3ccccc3O2)CN1 (centres undefined) | 501 nM | 794 nM | -7.3 |  |  | -6.5
